Active and inactive are the calls of the source. The calls are words filed in the database; no cut-off is given here.
What was measured:
[1] = system: Human immunodeficiency virus 2; assay: Antiviral activity against HIV2 MS infected in human MT4 cells assessed as reduction in virus-induced cytopathic effect after 5 days by MTT assay; format: functional, organism-based; conditions: Human immunodeficiency virus 2, MT4, 120 h
Outline: (§1)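 MT4 cells were infected 1 h with 50–100 pg RNA virus, washed twice, and exposed in triplicate to half-log PI dilutions (DMSO 1% final) for 5 days at 37°C. Cell viability was read by MTT: 4 h, SDS/HCl lysis overnight, OD at 570/650 nm. Cytopathic-effect reduction was scaled between infected and uninfected controls. EC50 by nonlinear regression, mean of three experiments.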

[2] = system: Human immunodeficiency virus 2; assay: Antiviral activity against HIV2 CBL-23 infected in human PBMC assessed as inhibition of virus production after 5 days by Lenti-RT activity assay; format: functional, organism-based; conditions: Human immunodeficiency virus 2, CBL-23, 120 h
Outline: (§2)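 PBMCs were stimulated with PHA (5 μg/ml) for 3 days, then kept in 20% FBS medium with IL-2 (50 U/ml). Cells were infected 1 h with 50–100 pg RNA virus, washed twice, and given half-log PI dilutions (DMSO 1% final) in triplicate. After 5 days at 37°C, supernatant RT was read versus infected control. EC50 by nonlinear regression, mean of three experiments.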

[3] = system: Human immunodeficiency virus 2; assay: Antiviral activity against HIV2 CDC310319 isolate infected in human PBMC assessed as inhibition of virus production after 5 days by Lenti-RT activity assay; format: functional, organism-based; conditions: Human immunodeficiency virus 2, 120 h; outline: as §2
MT4 = assay: (§3) Ratio of EC50 for HIV2 MS to EC50 for HIV1 NL4-3 infected in human MT4 cells; format: functional
PBMC [4] = assay: (§4) Ratio of EC50 for HIV2 CBL-23 infected in human PBMC to EC50 for HIV1 NL4-3 infected in human MT4 cells; format: functional
PBMC [5] = assay: (§5) Ratio of EC50 for HIV2 CDC310319 infected in human PBMC to EC50 for HIV1 NL4-3 infected in human MT4 cells; format: functional
[6] = system: Human immunodeficiency virus 2; assay: Antiviral activity against wild type HIV2 ROD infected in human CEM cells assessed as inhibition of virus production after 7 days by Lenti-RT activity assay; format: functional, organism-based; conditions: Human immunodeficiency virus 2, ROD, CCRF-CEM, 168 h
[7] = system: Human immunodeficiency virus 2; assay: Antiviral activity against HIV2 ROD with protease G17N mutation infected in human CEM cells assessed as inhibition of virus production after 7 days by Lenti-RT activity assay; format: functional, organism-based; conditions: Human immunodeficiency virus 2, ROD, CCRF-CEM, 168 h
Outline: (§6)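 Protease mutant clones of HIV-2ROD came from site-directed mutagenesis of pSL-3, with stocks made by 293T transfection. CEM174 cells were infected with 100 pg RT of virus for 2 h at 37°C, washed, and seeded at 2 × 10^5 cells/ml. PI was added as 1:4 serial dilutions, 1% DMSO final, and incubated 7 days. Supernatant RT was read, in triplicate. EC50 came from nonlinear regression, and fold-change is mutant EC50 divided by HIV-2ROD EC50.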

[8] = system: Human immunodeficiency virus 2; assay: Antiviral activity against HIV2 ROD with protease V47A mutation infected in human CEM cells assessed as inhibition of virus production after 7 days by Lenti-RT activity assay; format: functional, organism-based; conditions: Human immunodeficiency virus 2, ROD, CCRF-CEM, 168 h; outline: as §6
[9] = system: Human immunodeficiency virus 2; assay: Antiviral activity against HIV2 ROD with protease G17N/V47A mutation infected in human CEM cells assessed as inhibition of virus production after 7 days by Lenti-RT activity assay; format: functional, organism-based; conditions: Human immunodeficiency virus 2, ROD, CCRF-CEM, 168 h; outline: as §6
[10] = system: Human immunodeficiency virus 2; assay: Ratio of EC50 for HIV2 ROD with protease G17N mutation to EC50 for wild type HIV2 ROD; format: functional; outline: as §6
[11] = system: Human immunodeficiency virus 2; assay: Ratio of EC50 for HIV2 ROD with protease V47A mutation to EC50 for wild type HIV2 ROD; format: functional; outline: as §6
[12] = system: Human immunodeficiency virus 2; assay: Ratio of EC50 for HIV2 ROD with protease G17N/V47A mutation to EC50 for wild type HIV2 ROD; format: functional; outline: as §6
[13] = system: Human immunodeficiency virus 1; assay: Antiviral activity against HIV1 NL4-3 infected in human MT4 cells assessed as reduction in virus-induced cytopathic effect after 5 days by MTT assay; format: functional, organism-based; conditions: Human immunodeficiency virus 1, NL4-3, MT4, 120 h; outline: as §1
[14] = as §3; format: functional
[15] = as §4; format: functional
[16] = as §5; format: functional
[17] = system: Human immunodeficiency virus 2; assay: Antiviral activity against HIV2 MS infected in human MT4 cells assessed as inhibition of virus production after 5 days by Lenti-RT activity assay; format: functional, organism-based; conditions: Human immunodeficiency virus 2, MT4, 120 h
Outline: (§7)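 Infection used 50 to 100 pg RNA for 1 h, followed by two washes. MT4 cells or PHA-stimulated, IL-2-maintained PBMCs were then exposed to half-log PI dilutions in triplicate, with 1% DMSO final. Incubation was 5 days at 37°C. Day-5 supernatant RT was read by Lenti-RT assay. EC50 came from nonlinear regression, as the mean of three independent experiments.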

[18] = system: Human immunodeficiency virus 2; assay: Antiviral activity against HIV2 MS infected in human PBMC cells assessed as inhibition of virus production after 5 days by Lenti-RT activity assay; format: functional, organism-based; conditions: Human immunodeficiency virus 2, PBMC, 120 h; outline: as §7
[19] = system: Human immunodeficiency virus 1; assay: Antiviral activity against HIV1 NL4-3 infected in human MT4 cells assessed as inhibition of virus production after 5 days by Lenti-RT activity assay; format: functional, organism-based
Outline: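 HIV-1 NL4-3 in MT4 cells (RPMI 1640, 10% FBS) was adsorbed 1 h at 50–100 pg RNA and washed twice. PI in DMSO (1% final) was added in half-log dilutions, in triplicate. After 5 days at 37°C, supernatant RT was measured and expressed relative to infected untreated control. EC50 came from nonlinear regression, as the mean of three independent experiments.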

[20] = system: Human immunodeficiency virus 1; assay: Antiviral activity against HIV1 NL4-3 infected in human PBMC cells assessed as inhibition of virus production after 5 days by Lenti-RT activity assay; format: functional, organism-based; outline: as §2
[21] = system: Human immunodeficiency virus 2; assay: Antiviral activity against HIV2 MS infected in human MT4 cells […] after 1 passage; format: functional, organism-based; conditions: Human immunodeficiency virus 2, MT4
[22] = system: Human immunodeficiency virus 2; assay: Antiviral activity against HIV2 MS infected in human MT4 cells […] after 18 passages; format: functional, organism-based; conditions: Human immunodeficiency virus 2, MT4
[23] = system: Human immunodeficiency virus 2; assay: Ratio of EC50 for HIV2 MS infected in human MT4 cells after 1 passage to EC50 for HIV2 MS infected in human MT4 cells; format: functional
[24] = system: Human immunodeficiency virus 2; assay: Ratio of EC50 for HIV2 MS infected in human MT4 cells after 18 passages to EC50 for HIV2 MS infected in human MT4 cells; format: functional
[25] = system: Human immunodeficiency virus 1; assay: Antiviral activity against HIV1 in presence of 50% human serum; format: functional, organism-based

Row | SMILES | EC50 [1] | EC50 [2] | EC50 [3] | EC50 [6] | EC50 [7] | EC50 [8] | EC50 [9] | Ratio EC50 [10] | Ratio EC50 [11] | Ratio EC50 [12] | EC50 [13] | Ratio EC50 [14] | Ratio EC50 [15] | Ratio EC50 [16] | also measured
1 | CC(C)CN(C[C@@H](O)[C@H](Cc1ccccc1)NC(=O)O[C@H]1CCOC1)S(=O)(=O)c1ccc(N)cc1 [AMPRENAVIR] | 900 nM | 939 nM | 674 nM | 855 nM | 583 nM | 630 nM | 404 nM | 0.7 | 0.7 | 0.5 | 72 nM | – | – | – | Ratio EC50 (MT4): 12.5; Ratio EC50 (PBMC [4]): 13; Ratio EC50 (PBMC [5]): 9.2
2 | COC(=O)N[C@H](C(=O)N[C@@H](Cc1ccccc1)[C@@H](O)CN(Cc1ccc(-c2ccccn2)cc1)NC(=O)[C@@H](NC(=O)OC)C(C)(C)C)C(C)(C)C [ATAZANAVIR] | 20 nM | 39 nM | 110 nM | 34 nM | 20 nM | 5 nM | 3 nM | 0.6 | 0.1 | 0.1 | 5 nM | 4 | 7.8 | 22 | –
3 | CC(C)CN(C[C@@H](O)[C@H](Cc1ccccc1)NC(=O)O[C@H]1CO[C@H]2OCC[C@H]21)S(=O)(=O)c1ccc(N)cc1 [DARUNAVIR] | – | 83 nM | 155 nM | 9 nM | 6 nM | 10 nM | 8 nM | 0.7 | 1.1 | 0.9 | 12 nM | – | 6.9 | 12.9 | –
4 | CC(C)(C)NC(=O)[C@@H]1CN(Cc2cccnc2)CCN1C[C@@H](O)C[C@@H](Cc1ccccc1)C(=O)N[C@H]1c2ccccc2C[C@H]1O.O [INDINAVIR] | 22 nM | 33 nM | 108 nM | 65 nM | 52 nM | 34 nM | 24 nM | 0.8 | 0.5 | 0.5 | 38 nM | 0.5 | 0.8 | 2.6 | –
5 | Cc1cccc(C)c1OCC(=O)N[C@@H](Cc1ccccc1)[C@@H](O)C[C@H](Cc1ccccc1)NC(=O)[C@H](C(C)C)N1CCCNC1=O [LOPINAVIR] | 15 nM | 12 nM | 180 nM | 35 nM | 28 nM | 340 nM | 260 nM | 0.8 | 9.7 | 7.4 | 18 nM | 0.8 | 0.7 | 10 | EC50 [17]: 6 nM; EC50 [18]: 15 nM; Activity [19]: Active; Activity [20]: Active; EC50 [21]: 15 nM; EC50 [22]: 515 nM; Ratio EC50 [23]: 1; Ratio EC50 [24]: 34
6 | Cc1c(O)cccc1C(=O)N[C@@H](CSc1ccccc1)[C@H](O)CN1C[C@H]2CCCC[C@H]2C[C@H]1C(=O)NC(C)(C)C [NELFINAVIR] | 48 nM | 83 nM | 389 nM | 281 nM | 199 nM | 177 nM | 100 nM | 0.7 | 0.6 | 0.4 | 18 nM | 2.7 | 4.6 | 21.6 | –
7 | CC(C)c1nc(CN(C)C(=O)N[C@H](C(=O)N[C@@H](Cc2ccccc2)C[C@H](O)[C@H](Cc2ccccc2)NC(=O)OCc2cncs2)C(C)C)cs1 [RITONAVIR] | 349 nM | 514 nM | 665 nM | 421 nM | 310 nM | 115 nM | 84 nM | 0.7 | 0.3 | 0.2 | 46 nM | 7.6 | 11.2 | 14.5 | EC50 [25]: 100 nM
8 | CC(C)(C)NC(=O)[C@@H]1C[C@@H]2CCCC[C@@H]2CN1C[C@@H](O)[C@H](Cc1ccccc1)NC(=O)[C@H](CC(N)=O)NC(=O)c1ccc2ccccc2n1 [SAQUINAVIR] | 5 nM | 8 nM | 68 nM | 3.6 nM | 2.2 nM | 0.2 nM | 0.2 nM | 0.6 | 0.1 | 0.1 | 12 nM | 0.4 | 0.7 | 5.7 | –
